The record followed here is PubChem BioAssay AID493019 (Circadian Research, Kay Laboratory, University of …, 2011).

Assay [1] is described as follows: circadian period lengthening and CKI inhibition, late-stage follow-up, mechanism study for circadian clock modulator project, cell-based, U2OS Bmal1-dLuc, CKIdelta, CKIalpha, ERK2, CDK7 (AID 493019). To be noted: U2OS Bmal1-dLuc circadian period lengthening, luminescence; for EC (10 h period change): measured here: 10 h period lengthening; for EC (15 h period change): measured here: 15 h period lengthening. The method, boiled down:
(§1)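 Material – U2OS osteosarcoma cells carrying Bmal1-dLuc reporter, plus in vitro kinases · Times – circadian recording 5 days, kinase reaction 3 h at 30 °C · Signal – luciferase luminescence every 100 min, Kinase-Glo residual-ATP luminescence for kinases · Measure – doses lengthening fitted rhythm period 5, 10, 15 h, kinase IC50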

Assay [2] has as its target Cyclin-dependent kinase 7 (Homo sapiens) (UniProt P50613). The description is as above. The following applies: U2OS Bmal1-dLuc circadian period lengthening, luminescence; measured here: CDK7 in vitro kinase. The method, boiled down:
as §1

Assay [3] deals with U2OS Bmal1-dLuc circadian period lengthening, luminescence. The description is as above. The method, boiled down: as §1
The target of assay [4] is Casein kinase I isoform alpha (Homo sapiens) (UniProt P48729). Described as above. To be noted: U2OS Bmal1-dLuc circadian period lengthening, luminescence; for IC50: measured here: CKIalpha in vitro kinase. The method, boiled down:
as §1

Assay [5] deals with Casein kinase I isoform delta (Homo sapiens) (UniProt P48730). The assay is described as above. The following applies: U2OS Bmal1-dLuc circadian period lengthening, luminescence; for IC50: measured here: CKIdelta in vitro kinase. The procedure, abridged:
as §1

Assay [6] addresses Mitogen-activated protein kinase 1 (Homo sapiens) (UniProt P28482). The description is as above. To be noted: U2OS Bmal1-dLuc circadian period lengthening, luminescence; measured here: ERK2 in vitro kinase. The method, boiled down:
as §1

Usually IC50 stands for the concentration needed to halve the response being measured. Lower therefore signals higher potency. In assay [1], `CC(C)n1cnc2c(NCc3ccccc3)ncnc21` had an EC (10 h period change) of 17 µM. Further, in assay [1], the EC (15 h period change) was determined as 38 µM. Moreover, the IC50 was found to be 29 µM in assay [2], 23 µM in assay [4], 21 µM in assay [5] and 160 µM in assay [6]. Besides, the EC (5 h period change) in assay [3] is 4400 nM.
One may read the EC50 as the concentration giving half of the maximal effect. `CC(C)n1cnc2c(NCc3cccc(C(F)(F)F)c3)ncnc21` gave an EC (10 h period change) in assay [1] of 5.7 µM. The EC (15 h period change) in assay [1] turned out to be 13 µM. In addition, the IC50 in assay [2] stood at 29 µM; in assay [4], 5.6 µM; in assay [5], 8.8 µM; in assay [6] it was 52 µM. For the same molecule, in assay [3], the EC (5 h period change) was 1500 nM. For the same molecule, the 50% effective concentration (EC50) was 9.2 µM in assay [4] (measured here: CKIalpha cell PER1 degradation) and 9.7 µM in assay [5] (measured here: CKIdelta cell PER1 degradation).
